# In ChEMBL document CHEMBL4765308, “N-alkylpiperidine carbamates as potential anti-Alzheimer's agents” (Eur J Med Chem, 2020):
# The source made the active and inactive calls. No cut-off for these calls is given here.
# Tests used:
# [1] = biological target: T1, Acetylcholinesterase (Homo sapiens, UniProt P22303); experiment: Inhibition of human AChE using acetylthiocholine iodide as substrate preincubated with enzyme for 30 mins followed by substrate addition by Ellman's method
# [2] = biological target: T2, Amine oxidase [flavin-containing] A (Homo sapiens, UniProt P21397); experiment: Inhibition of human recombinant microsomal MAO-A expressed in baculovirus-infected BTI-TN-5B1-4 cells assessed as inhibition of H2O2 production using p-tyramine as substrate preincubated for 15 mins followed by substrate addition by Amplex Red reagent based fluorescence analysis
# T2 sequence (P21397 whole entry): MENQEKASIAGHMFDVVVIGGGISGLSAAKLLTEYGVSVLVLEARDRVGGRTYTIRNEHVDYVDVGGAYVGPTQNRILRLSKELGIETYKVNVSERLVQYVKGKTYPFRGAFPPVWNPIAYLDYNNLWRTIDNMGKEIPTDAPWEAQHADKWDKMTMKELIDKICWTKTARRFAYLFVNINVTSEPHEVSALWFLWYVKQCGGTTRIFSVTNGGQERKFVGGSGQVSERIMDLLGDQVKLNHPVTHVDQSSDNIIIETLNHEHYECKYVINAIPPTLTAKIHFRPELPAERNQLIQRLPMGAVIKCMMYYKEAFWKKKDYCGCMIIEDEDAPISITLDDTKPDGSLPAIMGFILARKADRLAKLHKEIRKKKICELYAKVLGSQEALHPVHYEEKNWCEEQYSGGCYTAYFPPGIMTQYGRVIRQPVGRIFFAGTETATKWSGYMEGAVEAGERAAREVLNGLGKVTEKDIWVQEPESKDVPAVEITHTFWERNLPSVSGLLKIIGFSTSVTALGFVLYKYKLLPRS
# [3] = biological target: T3, Cholinesterase (Homo sapiens, UniProt P06276); experiment: Inhibition of human BuchE using butyrylthiocholine iodide as substrate preincubated for 30 mins followed by substrate addition by Ellman's method
# [4] = biological target: T4, Amine oxidase [flavin-containing] B (Homo sapiens, UniProt P27338); experiment: (§1) Inhibition of human recombinant microsomal MAO-B expressed in baculovirus-infected BTI-TN-5B1-4 cells assessed as inhibition of H2O2 production using p-tyramine as substrate preincubated for 15 mins followed by substrate addition by Amplex Red reagent based fluorescence analysis
# T4 sequence (P27338 whole entry): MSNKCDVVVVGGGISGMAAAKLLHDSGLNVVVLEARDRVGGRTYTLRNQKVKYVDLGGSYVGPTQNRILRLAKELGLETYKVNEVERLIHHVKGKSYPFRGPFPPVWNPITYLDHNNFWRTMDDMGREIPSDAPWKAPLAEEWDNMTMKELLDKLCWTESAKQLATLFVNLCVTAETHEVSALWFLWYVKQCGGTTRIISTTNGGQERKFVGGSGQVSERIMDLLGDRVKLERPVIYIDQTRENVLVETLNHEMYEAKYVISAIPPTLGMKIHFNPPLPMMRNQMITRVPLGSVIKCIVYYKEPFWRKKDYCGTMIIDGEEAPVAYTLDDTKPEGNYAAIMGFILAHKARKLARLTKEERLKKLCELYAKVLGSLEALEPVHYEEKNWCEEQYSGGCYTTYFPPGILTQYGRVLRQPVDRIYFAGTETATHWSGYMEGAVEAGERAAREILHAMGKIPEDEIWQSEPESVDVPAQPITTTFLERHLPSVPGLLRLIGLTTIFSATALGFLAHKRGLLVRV
# Procedure, shortened: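 Recombinant human MAO-A or MAO-B (insect-cell microsomes) preincubated with compound 15 min at 37 °C in 50 mM sodium phosphate, pH 7.4, 0.05% Triton X-114. Reaction started with 1 mM p-tyramine, 250 µM Amplex Red and 2 U/mL HRP (final concentrations). Resorufin fluorescence (ex 530/em 590 nm) followed for 20 min at 37 °C, duplicates. Blank-corrected residual activity; IC50 from a four-parameter Hill fit.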
# [5] = species: Homo sapiens; experiment: Inhibition of HFIP-pretreated human amyloid beta (1 to 42) self aggregation at 10 uM incubated for 36 to 48 hrs by thioflavin-T based fluorescence method relative to control; details: time 36-48 hrs
# Procedure, shortened: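 HFIP-pretreated Aβ1-42 (1.5 µM) incubated with compound (10 µM) and thioflavin-T (10 µM final) at room temperature with continuous shaking for 36–48 h. Fluorescence (ex 440/em 490 nm) read every 3 min. Percent inhibition compared with Aβ + DMSO control, run in quadruplicate. Three independent experiments, mean ± SD, one-way ANOVA with Bonferroni test.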
# [6] = system: HepG2; experiment: Cytotoxicity against human HepG2 cells at 50 uM incubated for 48 hrs […]; assay type: cell-based; details: hepg2, 48 h
# [7] = biological target: T4, Amine oxidase [flavin-containing] B; experiment: as §1, with “Time dependent inhibition” for “Inhibition of”, “preincubated with enzyme” for “preincubated”, “for 5 to” for “for”; details: time 5-15 min
# [8] = system: SH-SY5Y; experiment: Cytotoxicity against human SH-SY5Y cells at 20 uM incubated for 48 hrs […]; assay type: cell-based
# [9] = system: SH-SY5Y; experiment: Neuroprotective activity against human SH-SY5Y cells assessed as reduction in amyloid beta(1 to 42)-induced cell death at 20 uM measured after 48 hrs by Annexin-V APC/7-AAD staining based flow cytometric analysis; assay type: functional
# Procedure, shortened: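 Aβ1-42 (5 µM) pre-aggregated 24 h at 37 °C in reduced-serum medium, with or without compound (20 µM). SH-SY5Y cells (2×10^4/well) treated the next day for 48 h, then washed in cold PBS and stained with 7-AAD (2 µg/mL, 10 min, room temperature). Percent 7-AAD-positive cells by flow cytometry, relative to control. At least two independent assays in duplicate; ANOVA with t-test.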
# [10] = system: SH-SY5Y; experiment: Reduction in amyloid beta (1 to 42) aggregates in human SH-SY5Y cells at 20 uM incubated for 48 hrs by DAPI stain based immunofluorescence staining analysis; assay type: functional, cell-based
# Procedure, shortened: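 SH-SY5Y cells on coverslips treated for 48 h with preincubated Aβ1-42 (5 µM) in reduced-serum medium, with or without compound (20 µM). Fixed in 5% formalin, permeabilized with 0.5% Tween 20 and blocked with 3% BSA. Stained with rabbit anti-amyloid fibril LOC antibody (1:1000, 2 h) and Alexa 488 secondary (1.5 h). DAPI-mounted and imaged by confocal microscopy (63× oil).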
# [11] = biological target: T1, Acetylcholinesterase; experiment: Reversible inhibition of human AChE using acetylthiocholine iodide as substrate preincubated with enzyme at 10XIC50 for 30 mins followed by substrate addition and measured for 5 mins by Ellman's method; details: time 35.0 min
# [12] = biological target: T3, Cholinesterase; experiment: Non-time dependent inhibition of human BuChE using butyrylthiocholine iodide as substrate preincubated with enzyme for 15 to 60 mins followed by substrate addition by Ellman's method; details: time 15-60 min
# [13] = biological target: T3, Cholinesterase; experiment: Reversible inhibition of human BuChE using butyrylthiocholine iodide as substrate preincubated with enzyme at 10XIC50 for 30 mins followed by substrate addition and measured for 5 mins by Ellman's method; details: time 35.0 min
# [14] = biological target: T1, Acetylcholinesterase; experiment: Non-time dependent inhibition of human AChE using acetylthiocholine iodide as substrate preincubated with enzyme for 15 to 60 mins followed by substrate addition by Ellman's method; details: time 15-60 min
# T3 sequence (P06276 whole entry): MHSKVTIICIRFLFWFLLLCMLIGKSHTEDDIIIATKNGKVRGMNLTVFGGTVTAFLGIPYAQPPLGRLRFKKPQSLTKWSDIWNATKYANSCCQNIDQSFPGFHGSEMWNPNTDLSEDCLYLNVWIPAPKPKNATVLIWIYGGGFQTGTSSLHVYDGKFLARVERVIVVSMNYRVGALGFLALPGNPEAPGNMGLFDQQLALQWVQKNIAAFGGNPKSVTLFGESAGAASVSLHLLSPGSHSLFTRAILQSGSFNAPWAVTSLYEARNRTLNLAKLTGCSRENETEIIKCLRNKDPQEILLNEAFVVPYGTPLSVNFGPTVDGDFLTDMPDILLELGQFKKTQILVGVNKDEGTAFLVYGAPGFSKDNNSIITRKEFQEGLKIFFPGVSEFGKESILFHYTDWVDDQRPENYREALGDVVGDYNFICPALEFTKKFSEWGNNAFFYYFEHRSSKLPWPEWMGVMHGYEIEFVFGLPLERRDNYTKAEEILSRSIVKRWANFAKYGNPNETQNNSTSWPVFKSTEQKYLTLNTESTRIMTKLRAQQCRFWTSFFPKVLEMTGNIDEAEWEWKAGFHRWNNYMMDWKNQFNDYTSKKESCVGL
# T1 sequence (P22303 whole entry): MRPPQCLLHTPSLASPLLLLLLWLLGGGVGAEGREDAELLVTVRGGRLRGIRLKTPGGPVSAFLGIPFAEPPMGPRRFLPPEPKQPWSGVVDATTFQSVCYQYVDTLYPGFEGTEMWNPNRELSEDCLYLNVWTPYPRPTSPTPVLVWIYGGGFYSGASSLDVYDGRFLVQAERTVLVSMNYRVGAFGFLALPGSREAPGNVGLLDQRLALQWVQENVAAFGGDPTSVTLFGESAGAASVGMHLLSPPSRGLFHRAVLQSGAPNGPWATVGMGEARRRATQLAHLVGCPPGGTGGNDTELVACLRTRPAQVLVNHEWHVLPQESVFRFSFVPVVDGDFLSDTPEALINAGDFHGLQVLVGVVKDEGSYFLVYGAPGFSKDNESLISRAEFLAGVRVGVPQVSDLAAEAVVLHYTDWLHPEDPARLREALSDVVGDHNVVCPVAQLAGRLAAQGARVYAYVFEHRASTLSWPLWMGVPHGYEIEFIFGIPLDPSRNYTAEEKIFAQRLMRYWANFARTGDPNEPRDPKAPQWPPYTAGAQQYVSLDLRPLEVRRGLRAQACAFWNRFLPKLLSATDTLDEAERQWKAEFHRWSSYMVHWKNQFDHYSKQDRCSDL
Structure (SMILES),IC50 [1] [µM],IC50 [2] [µM],IC50 [3] [µM],IC50 [4] [µM],inhibition [5] [%],Activity [6],inhibition (INH) [7],Activity [8],Activity [9],inhibition [10],inhibition [11],inhibition [12],inhibition [13],inhibition [14]
C#CCN1CCC(OC(=O)Nc2ccc(C(C)C)cc2)CC1,> 100,> 100,> 100,0.178,25.7,Non-Toxic,Active,Non-Toxic,Active,Active,–,–,–,–
O=C(Nc1ccccc1)OC1CCCN(C2Cc3ccccc3C2)C1 (stereo unspecified),> 100,> 100,0.0645,> 100,< 20,Non-Toxic,–,Non-Toxic,–,–,Active,Active,Active,Active
CC(C)c1ccc(NC(=O)OCC2CCN(Cc3ccccc3)CC2)cc1,2.25,> 100,0.809,> 100,< 20,Non-Toxic,–,Non-Toxic,–,–,Active,Active,Active,Active
O=C(Nc1ccccc1)OCC1CCN(Cc2ccccc2)CC1,7.31,> 100,0.555,26.1,< 20,Non-Toxic,Not Active,Non-Toxic,Active,inactive,Active,Active,Active,Active
